Screens deposited in PubChem BioAssay by several laboratories.
L major viab = reduces viability of Leishmania major promastigotes; resazurin fluorescence viability; inhibition, % at 10 µM; 9% of 200,000 active; AID 1063;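 further: promastigotes grown with compound for 44 hours at 28 °C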
Diaph act CS = counter-screen for diaphorase-based assays: diaphorase activators and chemical reducers. Diaphorase/resazurin coupled assay, resorufin fluorescence, 16 min; active compounds read high; 1 = vehicle wells, 0 = NADH-free wells. activation factor at 20 µM. 0.005% of 190,000 active. AID 1229;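 active means diaphorase activity raised at least twofold by the compound at 20 µM; inactive means activation factor below 2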
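Assay system: bacterial diaphorase enzyme (C. kluyveri) / Input: enzyme 0.07 U/mL final / Medium: 50 mM HEPES pH 7.4 with 4.542 mM MgCl2, 0.005% Tween 20 / Doses: single compound dose of 20 µM, 1% DMSO final / Incubation: 16 min enzyme reaction, ambient temperature / Signal: fluorescence, excitation 544 nm and emission 590 nm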
G6PDH CS = L. mesenteroides G6PDH inhibition counter-screen; inhibition, % at 5 µM; 0.12% of 200,000 active; Purified L. mesenteroides G6PDH, diaphorase/resazurin coupled fluorescence, 45 min
Redox H2O2 prof = compounds producing H2O2 with reducing agent – biochemical, NIH compound library profiling, artefact control for MLSCN library redox annotation, primary screen | DTT-dependent redox cycling H2O2, phenol red/HRP absorbance; 100% = 100 µM peroxide control, 0% = buffer | activation, % at 10 µM | 0.03% of 200,000 active | AID 878;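 active means activation of at least 50% relative to the plate's high and low controls in the primary single-dose screen; inactive means activation below 50%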;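 further: compound incubated with DTT at 0.8 mM final as the reducing agent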
PfGluPho inh = PfG6PD (Plasmodium falciparum) enzyme inhibition; PfGluPho enzyme, NADPH resazurin-diaphorase fluorescence; inhibition, % at 20 µM; 0.78% of 350,000 active; AID 504690;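 active means inhibition reaching at least a set limit at 20 µM in the primary screen, cut at about 59% in these data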;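 further: 0% = DMSO wells with substrate and 100% = DMSO wells lacking glucose-6-phosphate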
Diaphorase inh = diaphorase inhibition or chemical oxidation counter-screen; AID 1217; inhibition, % at 20 µM; diaphorase resazurin-to-resorufin fluorescence, NADH, 16 min; bacterial (C. kluyveri) enzyme, not human; 0.69% of 190,000 active;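 active means primary screen inhibition at 20 µM above a set limit, cut at about 50% in these data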;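 further: plate controls were DMSO with full reaction for no effect and wells lacking NADH for full effect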
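controls = No-NADH positive control and DMSO neutral control | system = Clostridium kluyveri diaphorase enzyme | timing = reaction incubation of 16 min at room temperature | signal = resorufin fluorescence 544/590 nm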
* = called active by the depositor; nt = no result shown. The entries come from a sample that favours hits as a whole. Unless noted, no stated cut-off is given here; in the data, active means inhibition above about 50%; inactive means the rest.

SMILES	L major viab	Diaph act CS	G6PDH CS	Redox H2O2 prof	PfGluPho inh	Diaphorase inh
CCCCN(CC)Cc1ccc(CNC(=O)Nc2ccc(Cl)cc2)o1	98*	1	1	1	-9	0
CC(=O)N1c2ccc(S(=O)(=O)NCC3CCC(C(=O)N4CCCC(C)C4)CC3)cc2CC1C (stereo not given)	nt	nt	nt	nt	14	nt
CN(C)c1ccc(N=C/C=C2/N(C)c3ccccc3C2(C)C)cc1	90*	0.9	9	-1	34	7
CCOC(=O)C1CCN(C(=O)CCC(=O)NCCc2ccc(Cl)cc2)CC1	nt	nt	nt	nt	-9	nt
Cc1ccccc1-c1ncc(CN2CCC(CO)(CCCc3ccccc3)CC2)cn1	2	0.8	6	-1	-7	15
CCC(C)n1c(-c2cccs2)nc2nc3ccccc3nc21 (stereo not given)	67*	0.7	8	0	5	26
Cc1cccc(N2CCN(c3ccc(N4C(=O)CCCC4=O)cc3[N+](=O)[O-])CC2)c1C	58*	0.8	4	0	6	21
COc1ccc(/C=C/C2=CCN(Cc3ccc(OC)cc3)CC2)cc1	91*	1.1	6	0	-11	-6
CC(C)N1CC=C2C(C#N)=C(N)C(C#N)(C#N)[C@H](c3ccoc3)[C@H]2C1	-2	0.4	15	2	nt	62*
Cc1noc(C)c1S(=O)(=O)N1CCCC(C(=O)N2CCN(C3CCCCC3)CC2)C1 (stereo not given)	93*	0.8	15	-1	17	15
Cc1ccc(O)c(CNc2cccc3cccnc23)c1	2	0.6	17	0	31	39
Cc1[nH]c2c(C)cccc2c1CCNC(=O)c1ccc2c(c1[N+](=O)[O-])C(=O)c1ccccc1C2=O	100*	0.7	45	-3	0	29
COC(=O)c1sccc1NC(=O)CC1NCCNC1=O (stereo not given)	nt	nt	nt	nt	4	nt
C=CCOc1c(Cl)cc(CNCCCN2CCOCC2)cc1OC	nt	nt	nt	nt	-9	nt
Cc1ccc(SCc2ccc(C(=O)N3CCCC3)cc2)cc1	3	0.9	10	-1	6	5
CCCCc1c(O)c2ccccc2n(CCCC)c1=O	-6	0.8	3	0	22	19
O=C1CC(c2cccc([N+](=O)[O-])c2)c2c(ccc3ccccc23)N1 (stereo not given)	100*	0.9	9	1	-9	8
C=CCn1c(C)cc(C(=O)COC(=O)CNC(=O)c2ccccc2)c1C	-7	0.8	3	-1	3	16
CCCn1c(C)cc(C(=O)COC(=O)CN=C2NS(=O)(=O)c3ccccc32)c1C	55*	1	-2	0	-5	4
COc1ccc([C@H]2CC(=O)C=C(c3ccc(Cl)c(F)c3)C2)cc1	nt	nt	nt	nt	-3	nt
CCCn1c(C)cc(/C=C(\C#N)C(=O)OCC(=O)Nc2cccc(S(N)(=O)=O)c2)c1C	nt	nt	nt	nt	-2	nt
O=C(Nc1ccc2ccccc2c1)c1cnccn1	2	0.9	5	2	-1	6
OCC1(CCc2ccccc2)CCN(Cc2ccc(OC(F)F)cc2)CC1	82*	1.1	8	0	5	-11
c1cc(N2CCCCC2)nc(N2CCCCC2)n1	nt	nt	nt	nt	4	nt
CCn1c(=S)sc2c(=O)n(-c3ccccc3)c(SC)nc21	87*	0.7	8	0	20	26
SMILES	L major viab	Diaph act CS	G6PDH CS	Redox H2O2 prof	PfGluPho inh	Diaphorase inh
COc1ccc(-c2n[nH]c(C)c2-c2cnn(-c3ccccc3)c2)c(O)c1	-12	0.8	14	0	-46	19
COc1ccc(S(=O)(=O)n2nc(C)cc2C)c(C)c1C	50*	0.9	8	1	-6	13
Cc1cccc(C)c1NC(=O)CN(C)CC(=O)c1c(N)n(Cc2ccccc2)c(=O)n(C)c1=O	nt	nt	nt	nt	5	nt
CN(C)CCCNc1ccc(-c2nn(C)c(=O)c3ccccc23)cc1[N+](=O)[O-]	100*	0.8	0	0	7	16
O=C(NC(NC(=S)Nc1cccc(Cl)c1)C(Cl)(Cl)Cl)OCc1ccccc1 (stereo not given)	100*	0.8	2	-4	-11	23
O=C(O)C1C2C=CC(C2)C1C(=O)NCc1ccc2c(c1)OCO2 (stereo not given)	-5	1	4	0	-12	3
COc1ccc(-n2nc([N+](=O)[O-])c(=NCc3ccco3)n2O)cc1	15	0.9	8	0	3	7
O=C(N/N=C/c1ccc([N+](=O)[O-])o1)c1cc(-c2cccc(Br)c2)nc2ccccc12	100*	0.7	5	-4	14	31
O=C(O)CCCN1C(=O)/C(=C\c2ccco2)SC1=S	-8	0.4	14	0	-12	59*
CC(C)CC(/C(O)=C(\C#N)c1nc2ccccc2[nH]1)N1C(=O)c2ccccc2C1=O (stereo not given)	65*	0.9	1	0	2	14
O=C1c2ccccc2C(=O)N1CC1=CCS(=O)(=O)C1	-3	0.8	-2	2	7	23
COc1ccc(C2=NNC(=O)C2(C)Br)cc1 (stereo not given)	nt	nt	nt	nt	23	nt
COc1cccc(-c2cc3nc(-c4ccccc4)cc(N4CCN(C(=O)c5ccoc5)CC4)n3n2)c1	nt	nt	nt	nt	-2	nt
CCn1c(=N)n(CC(=O)C23CC4CC(CC(C4)C2)C3)c2ccccc21	62*	0.9	7	-1	-13	10
CC(=O)c1cccc(N=c2scc(-c3ccc(S(=O)(=O)N4CCOCC4)cc3)n2CCO)c1	95*	0.9	-3	0	47	6
O=C(Oc1cccc(NC(=O)c2cccs2)c1)c1cccc(S(=O)(=O)N2CCCC2)c1	62*	0.8	-9	0	6	21
O=C(CCl)Nc1cc(-c2ccccc2)nn1-c1ccccc1	98*	0.9	-1	-2	-2	10
CCNCCOC(c1ccccc1)c1ccccc1	6	0.9	7	1	1	11
Cn1c(=O)c2cc(S(=O)(=O)NCCC(=O)NCCC3=CCCCC3)ccc2n(C)c1=O	2	1	8	0	-12	3
C=C(C)Cn1c(-c2ccncc2)n[nH]c1=S	-7	1	-1	0	10	-1
C(=N\Nc1nc2ccccc2[nH]1)/c1ccccc1	47	nt	14	-1	30	nt
